Measurements taken from PMC9889650 (Journal of Veterinary Internal Medicine, 2022).
Like-named read-outs stand apart in the source and are kept apart here.

Key:
[1] = test system: canine osteosarcoma cell line OSCA40; assay: Cell viability after 24h treatment, OSCA40 cell line; assay type: cell-based, dog; conditions: OSCA40, 24h
How it was run: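 OSCA40 canine osteosarcoma cells were kept in α-MEM with 10% FCS, 10 mM L-glutamine and penicillin/streptomycin at 37°C, 5% CO2, for at most four passages, and tested Mycoplasma-negative. As a control line they were given a BH3 mimetic at 2 nM–10 μM, with 0.001% DMSO as the negative control, for 24 h.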

[2] = test system: MDCK immortalized canine kidney cells; assay: Cell viability after 24h treatment, MDCK cell line; assay type: cell-based, dog
How it was run: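 MDCK canine kidney cells were kept in DMEM with 10% FCS and penicillin/streptomycin at 37°C, 5% CO2, for at most four passages, and tested Mycoplasma-negative. As a control line they were given a BH3 mimetic at 2 nM–10 μM, with 0.001% DMSO as the negative control, for 24 h.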

[3] = test system: primary canine T cell cancers (T cell lymphoma, TZL, T-CLL) neoplastic T lymphocytes; assay: In vitro BH3 mimetics sensitivity cell kill assay, primary canine T cell cancers; assay type: cell-based; conditions: dog 26, multicentric large T cell lymphoma, neoplastic CD3+ nodal T cells, 24 h
human DLBCL (hDLBCL) = conditions: single‐agent treatment; cited from earlier work
Beagles = conditions: 2 to 20 mg/kg PO daily for up to 9 months; cited from earlier work
[4] = dogs, 20 mg/kg once a day; cited from earlier work
[5] = test system: human B‐cell acute lymphoblastic leukemia cell line RS4;11; assay: Cell viability after 24h treatment, RS4; assay type: cell-based; conditions: RS4;11 positive control
How it was run: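 RS4;11 human B-ALL cells had their identity genetically confirmed and were grown in RPMI with 10% FCS and penicillin/streptomycin at 37°C, 5% CO2, for at most four passages. They were run as a control with each experiment at 1 × 10^5 cells/well in single replicates, given a BH3 mimetic at 2 nM–10 μM or 0.001% DMSO for 24 h at 37°C.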

[6] = people, 400 mg daily dosing; cited from earlier work

CC1(C)CCC(c2ccc(Cl)cc2)=C(CN2CCN(c3ccc(C(=O)NS(=O)(=O)c4ccc(N[C@H](CCN5CCOCC5)CSc5ccccc5)c(S(=O)(=O)C(F)(F)F)c4)cc3)CC2)C1 [NAV, navitoclax]
sensitivity in vitro [1]: resistance
sensitivity in vitro [2]: resistance
EC50 [3]: 20.8 nM

CC1(C)CCC(CN2CCN(c3ccc(C(=O)NS(=O)(=O)c4ccc(NCC5CCOCC5)c([N+](=O)[O-])c4)c(Oc4cnc5[nH]ccc5c4)c3)CC2)=C(c2ccc(Cl)cc2)C1 [VEN, venetoclax]
sensitivity in vitro [1]: resistance
overall response rate (human DLBCL (hDLBCL)): 18%
sensitivity in vitro [2]: resistance
EC50 [3]: 7.9 nM
Other clinical toxicities (Beagles): grade 2 weight loss associated with hyporexia, and leukotricia
average reduction in circulating lymphocytes (Beagles): 81%
hematological finding (Beagles): mild anemia
area under the curve (AUC) [4]: 73600 ng·h/mL
sensitivity in vitro [5]: sensitive
area under the curve (AUC) [6]: 31800 ng·h/mL
